Assays:
Format in all cases: functional, Salmonella enterica subsp. enterica serovar Typhimurium
[1] = test system: Salmonella typhimurium; assay: Antimicrobial activity against Salmonella enterica serovar Typhimurium S21-1 GyrA S83F mutant
Summary of the method: (§1)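 MICs measured by broth microdilution on the Sensititre automated system and interpreted by CLSI broth microdilution standards. Ciprofloxacin was also tested by agar dilution, widening the range to 0.0075–128 μg/ml. Quality control strains were E. coli ATCC 25922 and 35218, E. faecalis ATCC 29212, S. aureus ATCC 29213 and P. aeruginosa ATCC 27853.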

[2] = test system: Salmonella typhimurium; assay: Antimicrobial activity against Salmonella enterica serovar Typhimurium CHS14 tolC::Kan with GyrA D87G mutant; summary of the method: as §1
[3] = test system: Salmonella typhimurium; assay: Antimicrobial activity against Salmonella enterica serovar Typhimurium CHS38 gyrA+ with GyrA D87G mutation; summary of the method: as §1
[4] = test system: Salmonella typhimurium; assay: Antimicrobial activity against Salmonella enterica serovar Typhimurium S21-3 gyrA+ with ParC S80I mutation; summary of the method: as §1
[5] = test system: Salmonella typhimurium; assay: Antimicrobial activity against Salmonella enterica serovar Typhimurium CS9 with GyrA S83F, D87N, ParC S80I mutation; summary of the method: as §1
[6] = test system: Salmonella typhimurium; assay: Antimicrobial activity against Salmonella enterica serovar Typhimurium S21-4 acrAB::Kan with GyrA S83F, ParC S80I mutation; summary of the method: as §1
[7] = test system: Salmonella typhimurium; assay: Antimicrobial activity against Salmonella enterica serovar Typhimurium CHS18 acrAB::Kan with GyrA S38F mutation; summary of the method: as §1
[8] = test system: Salmonella typhimurium; assay: Antimicrobial activity against Salmonella enterica serovar Typhimurium CS9 tolC::Kan with GyrA S83F, D87N, ParC S80I mutation; summary of the method: as §1
[9] = test system: Salmonella typhimurium; assay: Antimicrobial activity against Salmonella enterica serovar Typhimurium CHS18 gyrA+ with GyrA S38F mutation; summary of the method: as §1
[10] = test system: Salmonella typhimurium; assay: Antimicrobial activity against Salmonella enterica serovar Typhimurium CS1 acrAB::Kan with GyrA S83F, D87N, ParC S80I mutation; summary of the method: as §1
[11] = test system: Salmonella typhimurium; assay: Antimicrobial activity against Salmonella enterica serovar Typhimurium S21-3 with GyrA S83F, ParC S80I mutation; summary of the method: as §1
[12] = test system: Salmonella typhimurium; assay: Antimicrobial activity against Salmonella enterica serovar Typhimurium CHS14 with GyrA D87G mutation; summary of the method: as §1
[13] = test system: Salmonella typhimurium; assay: Antimicrobial activity against Salmonella enterica serovar Typhimurium S21 tolC::Kan
Summary of the method: (§2)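 MICs by automated broth microdilution panels, interpreted to CLSI broth microdilution standards. Ciprofloxacin additionally tested by agar dilution across 0.0075 to 128 μg/ml. Quality control strains: E. coli ATCC 25922 and 35218, Enterococcus faecalis ATCC 29212, S. aureus ATCC 29213, P. aeruginosa ATCC 27853. Test strains are kanamycin-marked deletion mutants of ground-beef isolate S21.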

[14] = test system: Salmonella typhimurium; assay: Antimicrobial activity against Salmonella enterica serovar Typhimurium S21-2 acrAB::Kan with GyrA S83F, ParC S80I mutation; summary of the method: as §1
[15] = test system: Salmonella typhimurium; assay: Antimicrobial activity against Salmonella enterica serovar Typhimurium S21-4 tolC::Kan with GyrA S83F, ParC S80I mutation; summary of the method: as §1
[16] = test system: Salmonella typhimurium; assay: Antimicrobial activity against Salmonella enterica serovar Typhimurium CS3 tolC::Kan with GyrA S83F, D87N, parC S80I mutation; summary of the method: as §1
[17] = test system: Salmonella typhimurium; assay: Antimicrobial activity against Salmonella enterica serovar Typhimurium CS9 acrAB::Kan with GyrA S83F, D87N, ParC S80I mutation; summary of the method: as §1
[18] = test system: Salmonella typhimurium; assay: Antimicrobial activity against Salmonella enterica serovar Typhimurium CS3 gyrA+ with GyrA S83F, D87N, ParC S80I mutation; summary of the method: as §1
[19] = test system: Salmonella typhimurium; assay: Antimicrobial activity against Salmonella enterica serovar Typhimurium S21-1 tolC::Kan with GyrA S83F mutation; summary of the method: as §1
[20] = test system: Salmonella typhimurium; assay: Antimicrobial activity against Salmonella enterica serovar Typhimurium S21 gyrA+; summary of the method: as §1
[21] = test system: Salmonella typhimurium; assay: Antimicrobial activity against Salmonella enterica serovar Typhimurium CHS14 gyrA+ with GyrA D87G mutation; summary of the method: as §1
[22] = test system: Salmonella typhimurium; assay: Antimicrobial activity against Salmonella enterica serovar Typhimurium S21-3 acrAB::Kan with GyrA S83F, ParC S80I mutation; summary of the method: as §1
[23] = test system: Salmonella typhimurium; assay: Antimicrobial activity against Salmonella enterica serovar Typhimurium CHS14 acrAB::Kan with GyrA D87G mutation; summary of the method: as §1
[24] = test system: Salmonella typhimurium; assay: Antimicrobial activity against Salmonella enterica serovar Typhimurium S21-3 tolC::Kan with GyrA S83F, ParC S80I mutation; summary of the method: as §1
[25] = test system: Salmonella typhimurium; assay: Antimicrobial activity against Salmonella enterica serovar Typhimurium S21-2 tolC::Kan with GyrA S83F, ParC S80I mutation; summary of the method: as §1
[26] = test system: Salmonella typhimurium; assay: Antimicrobial activity against Salmonella enterica serovar Typhimurium GyrA S21-1 acrAB::Kan with GyrA S83F mutation; summary of the method: as §1
[27] = test system: Salmonella typhimurium; assay: Antimicrobial activity against Salmonella enterica serovar Typhimurium CS9 gyrA+ with GyrA S83F, D87N, ParC S80I mutation; summary of the method: as §1
[28] = test system: Salmonella typhimurium; assay: Antimicrobial activity against Salmonella enterica serovar Typhimurium CHS38 tolC::Kan with GyrA D87G mutation; summary of the method: as §1
[29] = test system: Salmonella typhimurium; assay: Antimicrobial activity against Salmonella enterica serovar Typhimurium S21-4 gyrA+ with ParC S80I mutation; summary of the method: as §1
[30] = test system: Salmonella typhimurium; assay: Antimicrobial activity against Salmonella enterica serovar Typhimurium CS1 gyrA+ with GyrA S83F, D87N, ParC S80I mutation; summary of the method: as §1
[31] = test system: Salmonella typhimurium; assay: Antimicrobial activity against Salmonella enterica serovar Typhimurium S21-1 gyrA+; summary of the method: as §1
[32] = test system: Salmonella typhimurium; assay: Antimicrobial activity against Salmonella enterica serovar Typhimurium CHS18 tolC::Kan with GyrA S38F mutation; summary of the method: as §1
[33] = test system: Salmonella typhimurium; assay: Antimicrobial activity against Salmonella enterica serovar Typhimurium CS3 acrAB::Kan with GyrA S83F, D87N, ParC S80I mutation; summary of the method: as §1
[34] = test system: Salmonella typhimurium; assay: Antimicrobial activity against Salmonella enterica serovar Typhimurium S21 acrAB::Kan; summary of the method: as §2
[35] = test system: Salmonella typhimurium; assay: Antimicrobial activity against Salmonella enterica serovar Typhimurium CHS18 with GyrA S38F mutation; summary of the method: as §1
[36] = test system: Salmonella typhimurium; assay: Antimicrobial activity against Salmonella enterica serovar Typhimurium CS3 with GyrA S83F, D87N, ParC S80I mutation; summary of the method: as §1
[37] = test system: Salmonella typhimurium; assay: Antimicrobial activity against Salmonella enterica serovar Typhimurium S21; summary of the method: as §1
[38] = test system: Salmonella typhimurium; assay: Antimicrobial activity against Salmonella enterica serovar Typhimurium CS1 with GyrA S83F, D87N, ParC S80I mutation; summary of the method: as §1
[39] = test system: Salmonella typhimurium; assay: Antimicrobial activity against Salmonella enterica serovar Typhimurium S21-2 gyrA+ with ParC S80I mutation; summary of the method: as §1
[40] = test system: Salmonella typhimurium; assay: Antimicrobial activity against Salmonella enterica serovar Typhimurium S21-4 with GyrA S83F, ParC S80I mutation; summary of the method: as §1
[41] = test system: Salmonella typhimurium; assay: Antimicrobial activity against Salmonella enterica serovar Typhimurium CS1 tolC::Kan with GyrA S83F, D87N, ParC S80I mutation; summary of the method: as §1
[42] = test system: Salmonella typhimurium; assay: Antimicrobial activity against Salmonella enterica serovar Typhimurium S21-2 with GyrA S83F, ParC S80I mutation; summary of the method: as §1
[43] = test system: Salmonella typhimurium; assay: Antimicrobial activity against Salmonella enterica serovar Typhimurium CHS38 with GyrA D87G mutation; summary of the method: as §1
[44] = test system: Salmonella typhimurium; assay: Antimicrobial activity against Salmonella enterica serovar Typhimurium CHS38 acrAB::Kan with GyrA D87G mutation; summary of the method: as §1

Measured: MIC

C[C@H]1COc2c(N3CCN(C)CC3)c(F)cc3c(=O)c(C(=O)O)cn1c23.C[C@H]1COc2c(N3CCN(C)CC3)c(F)cc3c(=O)c(C(=O)O)cn1c23.O [LEVOFLOXACIN]
> 16 µg/mL: [11] | [40]
0.03 µg/mL: [7] | [20] | [23] | [31] | [32] | [37] | [44]
8 µg/mL: [5] | [36] | [38]
2 µg/mL: [10] | [17] | [29] | [33]
0.5 µg/mL: [1]
< 0.015 µg/mL: [2] | [3] | [13] | [28] | [34]
1 µg/mL: [4] | [8] | [16] | [41] | [42]
0.12 µg/mL: [14] | [22] | [24] | [43]
0.06 µg/mL: [9] | [18] | [19] | [21] | [25] | [26] | [27] | [30]
0.25 µg/mL: [6] | [12] | [15] | [35] | [39]

C[C@@H]1CN(c2c(F)c(F)c3c(=O)c(C(=O)O)cn(C4CC4)c3c2F)C[C@H](C)N1 [ORBIFLOXACIN]
< 0.15 µg/mL: [3]
2 µg/mL: [1] | [4] | [39]
0.03 µg/mL: [2] | [23]
1 µg/mL: [12] | [35]
0.12 µg/mL: [6] | [9] | [15] | [19] | [20] | [21] | [26] | [31] | [37]
4 µg/mL: [8] | [10] | [16] | [17] | [33] | [41]
0.25 µg/mL: [14] | [18] | [25] | [27] | [30]
0.5 µg/mL: [7] | [22] | [24] | [43]
0.06 µg/mL: [32] | [44]
> 16 µg/mL: [5] | [36] | [38]
< 0.015 µg/mL: [13] | [28] | [34]
16 µg/mL: [11] | [40] | [42]
8 µg/mL: [29]

O=C(O)c1cn(C2CC2)c2cc(N3CCNCC3)c(F)cc2c1=O [CIPROFLOXACIN]
0.06 µg/mL: [9] | [19] | [26] | [43]
0.25 µg/mL: [1] | [6] | [15] | [22] | [24] | [39]
0.03 µg/mL: [7] | [18] | [27] | [30] | [32] | [44]
16 µg/mL: [5] | [36] | [38]
2 µg/mL: [4] | [8] | [16] | [41]
4 µg/mL: [10] | [17] | [29] | [33] | [42]
256 µg/mL: [40]
0.12 µg/mL: [12] | [14] | [25] | [35]
0.015 µg/mL: [31]
< 0.015 µg/mL: [2] | [3] | [13] | [20] | [21] | [23] | [28] | [34] | [37]
32 µg/mL: [11]

CO[C@@]1(NC(=O)Cc2cccs2)C(=O)N2C(C(=O)O)=C(COC(N)=O)CS[C@@H]21 [CEFOXITIN]
4 µg/mL: [3] | [12] | [20] | [37] | [43]
1 µg/mL: [2] | [5] | [6] | [7] | [8] | [10] | [13] | [16] | [17] | [19] | [22] | [23] | [24] | [26] | [32] | [33] | [34] | [36] | [38] | [41]
0.5 µg/mL: [28] | [44]
> 16 µg/mL: [4] | [11] | [29] | [39] | [40] | [42]
2 µg/mL: [1] | [9] | [14] | [15] | [18] | [21] | [25] | [27] | [30] | [31] | [35]

CCn1cc(C(=O)O)c(=O)c2cc(F)c(N3CCNCC3)nc21 [ENOXACIN]
1 µg/mL: [12] | [39]
0.25 µg/mL: [7] | [22]
2 µg/mL: [4]
> 16 µg/mL: [11] | [40]
16 µg/mL: [5] | [36] | [38]
8 µg/mL: [42]
0.5 µg/mL: [1] | [35]
0.03 µg/mL: [23] | [32] | [44]
4 µg/mL: [8] | [10] | [16] | [17] | [29] | [33] | [41]
0.12 µg/mL: [6] | [9] | [14] | [15] | [24] | [25] | [43]
0.06 µg/mL: [18] | [19] | [20] | [21] | [26] | [27] | [30] | [31] | [37]
< 0.015 µg/mL: [2] | [3] | [13] | [28] | [34]
